Results as given in ChEMBL document CHEMBL1133270, “Cinnamaldehydes inhibit cyclin dependent kinase 4/cyclin D1” (Bioorg Med Chem Lett, 2000).

Experiments:
Format in all cases: protein-complex assay
[1] = biological target: Cyclin-dependent kinase 4/cyclin D1 (Homo sapiens) (UniProt P11802+P24385); test: Inhibitory activity against Cyclin D1-cyclin-dependent kinase 4; design: concentration or dose not given beside the values; settings: concentration not given here
How it was run: (§1)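 GST-cyclin D1-CDK4 from baculovirus-infected Sf21 cells, purified by glutathione chromatography, used at 200 nM. The substrate was a GST-RB fusion (RB residues 792–928), with ATP plus [γ-³³P]ATP. Compounds were added and the reaction ran 30 min at 30 °C, then was stopped with ice-cold 30% TCA. Products were captured on PVDF filter plates and ³³P-RB counted by scintillation. Inhibition is expressed relative to an inhibitor-free control.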

[2] = biological target: T1, Cyclin-dependent kinase 4/cyclin D1 (Homo sapiens, UniProt P11802); test: Inhibition of Cyclin D1-cyclin-dependent kinase 4; how it was run: as §1
[3] = biological target: Cyclin-dependent kinase 1/cyclin B (Homo sapiens, UniProt P06493); test: Inhibition of Cyclin B-cyclin-dependent kinase 1
How it was run: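 Cyclin B-CDK1 purified from starfish oocytes; histone H1 as substrate; kinase reaction run for 10 min at 30 °C. Read-out is histone H1 phosphorylation, expressed as a percentage of the control reaction run without inhibitor.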

[4] = biological target: T1, Cyclin-dependent kinase 4/cyclin D1; test: Inhibition of Cyclin D1-Cyclin dependent kinase 4; how it was run: as §1

T1 sequence (P11802 whole entry): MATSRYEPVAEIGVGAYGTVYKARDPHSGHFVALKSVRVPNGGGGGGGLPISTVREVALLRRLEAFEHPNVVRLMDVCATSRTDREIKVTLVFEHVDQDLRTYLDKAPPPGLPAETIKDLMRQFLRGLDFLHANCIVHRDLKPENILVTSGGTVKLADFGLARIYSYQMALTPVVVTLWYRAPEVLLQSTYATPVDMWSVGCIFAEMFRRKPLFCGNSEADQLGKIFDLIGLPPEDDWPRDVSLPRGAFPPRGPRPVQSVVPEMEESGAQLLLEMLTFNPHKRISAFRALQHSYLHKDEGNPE
T1 sequence (P24385 whole entry, further chain): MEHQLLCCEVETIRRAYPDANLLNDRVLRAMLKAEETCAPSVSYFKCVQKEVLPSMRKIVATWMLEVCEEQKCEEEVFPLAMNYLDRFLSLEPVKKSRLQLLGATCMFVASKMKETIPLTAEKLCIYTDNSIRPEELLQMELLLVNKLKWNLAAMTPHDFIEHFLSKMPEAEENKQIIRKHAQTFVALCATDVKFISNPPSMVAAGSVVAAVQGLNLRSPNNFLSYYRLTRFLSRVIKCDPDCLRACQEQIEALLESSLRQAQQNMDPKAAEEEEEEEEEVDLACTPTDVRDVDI

Row | SMILES | inhibition [1] | further results
1 | O=C(O)/C=C/c1ccccc1O | < 10% | 
2 | O=C/C=C/c1ccccc1OCc1ccccc1 | 85% | IC50 [2]: 11 µM; IC50 [3]: 50 µM
3 | Cc1ccccc1COc1ccccc1/C=C/C=O | 70% | IC50 [2]: 18 µM; IC50 [3]: 200 µM
4 | O=C/C=C/c1ccccc1[N+](=O)[O-] | 30% | 
5 | O=C/C=C/c1ccccc1Cl | 51% | 
6 | Cc1ccccc1COc1cccc(/C=C/C=O)c1 | 73% | IC50 [2]: 15 µM; IC50 [3]: 60 µM
7 | CC(Oc1cccc(/C=C/C=O)c1)c1ccccc1 (stereo unspecified) | 77% | 
8 | O=C/C=C/c1cccc(O)c1 | 40% | IC50 [4]: 45 µM; IC50 [3]: 30 µM
9 | COc1ccc2c(COc3cccc(/C=C/C=O)c3)cc(=O)oc2c1 | 53% | 
10 | O=C/C=C/c1cccc(OCc2cccc3ccccc23)c1 | 85% | 
11 | O=C/C=C/c1cccc(OCc2ccccc2)c1 | 94% | IC50 [2]: 7.5 µM; IC50 [3]: 50 µM
12 | COc1ccc(/C=C/C=O)cc1O | 40% | 
13 | O=C/C=C/c1cccc(OCCc2ccccc2)c1 | 80% | 
14 | O=C/C=C/c1cccnc1 | 54% | 
15 | O=C/C=C/c1cccc(OCc2ccc3c(c2)C(=O)c2ccccc2C3=O)c1 | 34% | 

The next lines start with results.

Row | inhibition [1] | SMILES | further results
16 | 23% | COc1ccccc1C(=O)Oc1ccccc1/C=C/C=O | 
17 | 38% | O=C/C=C/c1ccccc1OCc1cccc2ccccc12 | 
18 | 59% | COc1ccc(COc2ccccc2/C=C/C=O)cc1 | 
19 | 65% | COc1ccccc1COc1cccc(/C=C/C=O)c1 | 
20 | 82% | COc1ccc(COc2cccc(/C=C/C=O)c2)cc1 | 
21 | 84% | Cc1ccc(COc2cccc(/C=C/C=O)c2)cc1 | 
22 | 50% | Cc1ccc(C(=O)Oc2ccccc2/C=C/C=O)cc1 | 
23 | 52% | O=C/C=C/c1ccccc1OC(=O)c1ccccc1 | 
24 | 25% | O=C/C=C/c1ccccc1OC(=O)c1ccc(F)cc1 | 
25 | 88% | O=C/C=C/c1cccc(OCc2ccc(Br)cc2)c1 | 
26 | 50% | O=C/C=C/c1ccccc1O [2-HYDROXYCINNAMALDEHYDE] | IC50 [2]: 35 µM; IC50 [3]: 130 µM
27 | 68% | Cc1ccc(COc2ccccc2/C=C/C=O)cc1 | 
28 | 43% | COc1ccccc1COc1ccccc1/C=C/C=O | 
29 | 72% | O=C/C=C/c1ccccc1OCCc1ccccc1 | 
30 | 63% | CC(Oc1ccccc1/C=C/C=O)c1ccccc1 (stereo unspecified) | 
31 | 45% | N#Cc1ccccc1COc1cccc(/C=C/C=O)c1 | 
32 | 58% | COc1ccc(/C=C/C=O)cc1OCc1ccc(Br)cc1 | 
33 | 71% | O=C/C=C/c1ccccc1OCc1ccc(Br)cc1 | 
34 | 22% | N#Cc1ccccc1COc1ccccc1/C=C/C=O | 
